bCat KO growth – beta-catenin-lacking colon tumor cell growth suppression; HCT116 beta-catenin knockout viability, CellTiter-Glo, 60 h; stronger effect = lower value; hit rate 1.5% among 140,000; AID 818; viability, % at 10 µM;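 active = viability at or under a set limit, the compound median less 4 SD, cut at about 6% in these data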;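 also: 0% = Hyamine 1622 control at 20 µM and 100% = untreated cell control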
Fibroblast inh – blocks proliferation of human lung fibroblasts; hit rate 1.1% among 85,000; LL 47 human lung fibroblast viability, ATP luminescence; stronger effect = lower value; viability, % at 10 µM;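 active = viability at or below 50% in the single dose screen; inactive = viability above 50%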;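 also: compound exposure lasted 72 h before the ATP readout; 100% = median luminescence of untreated cell-only wells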
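Assay system: human lung fibroblast line LL 47, low passage. Input: 1,150 fibroblasts seeded per well. Times: overnight cell rest, 72 h compound treatment at 37 °C. Evaluation: % viability of median cell-only signal. Technique: luminescent ATP detection, CellTiter-Glo. Control set: cell-only wells, no compound.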
HUVEC prolif 384 – blocks proliferation of human endothelial cells; HUVEC proliferation, CellTiter-Glo luminescence, 72 h; stronger effect = lower value; viability, % at 10 µM (by protocol); hit rate 1.1% among 86,000;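 active = viability at or below 30%; inactive = viability above 30%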;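 also: 100% = median luminescence of DMSO-only cell control wells on each plate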
HCT116 PTEN-null – suppresses growth of cells with PTEN deletion; HCT116 PTEN-null viability, CellTiter-Glo, 60 h; stronger effect = lower value; viability, % at 10 µM; hit rate 1.2% among 140,000; AID 827;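 active = viability at or below a set limit, 4 SD under the median of all tested compounds, cut at about 3.7% in these data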;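 also: PTEN knockout HCT116 line with beta catenin targeted HCT116 as companion control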
H69AR growth 86K – blocks growth of human H69AR lung tumor cells; H69AR lung tumor viability, ATP luminescence, 72 h; stronger effect = lower value; viability, % at 10 µM; hit rate 6% among 85,000;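 active = viability at or below 40%; inactive = viability above 40%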;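 also: multidrug resistant small cell line overexpressing MRP-1 efflux transporter; 100% = mean luminescence of untreated control wells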
Active calls of the source: *. This is one part of a sample in which hits are shown more often than they occur.

How did N#Cc1cc(Oc2cccc3cccnc23)c(-n2nnc3ccccc32)cc1C#N do in these assays?
bCat KO growth: 12.7; Fibroblast inh: 83.7; HUVEC prolif 384: 72.0; HCT116 PTEN-null: 21.7; H69AR growth 86K: 17.8*

What do the screens show for `COc1cccc(C2=CC(c3ccc(OC)c(OC)c3OC)n3nnnc3N2)c1` (stereo not drawn)?
bCat KO growth: 16.2; Fibroblast inh: 79.1; HUVEC prolif 384: 84.8; HCT116 PTEN-null: 16.9; H69AR growth 86K: 7.6*

Results for Cc1cc(C)c(S(=O)(=O)Nc2cccc3nsnc23)c(C)c1 ?
bCat KO growth: 75.5; Fibroblast inh: 97.9; HUVEC prolif 384: 92.5; HCT116 PTEN-null: 67.9; H69AR growth 86K: 2.5*

What do the screens show for `O=C(CNC(=O)c1ccc(-c2ccccc2)cc1)OCc1ccc(Br)cc1`?
bCat KO growth: 92.6; HCT116 PTEN-null: 99.7

How did C=CCn1c(SCC(=O)NC(=O)NCc2ccco2)nc2sc(CC)cc2c1=O do in these assays?
bCat KO growth: 91.8; Fibroblast inh: 47.7*; HUVEC prolif 384: 89.5; HCT116 PTEN-null: 106.9; H69AR growth 86K: 28.4*

What do the screens show for `CCOC(=O)CSC1=C(C#N)C(c2ccccc2OC)CC(=O)N1` (stereo not drawn)?
bCat KO growth: 30.9; Fibroblast inh: 76.1; HUVEC prolif 384: 65.7; HCT116 PTEN-null: 34.9; H69AR growth 86K: 24.9*

What do the screens show for `COCCCNC(=O)c1c(N)n(/N=C/c2cccnc2)c2nc3ccccc3nc12`?
bCat KO growth: 82.3; HCT116 PTEN-null: 81.3

What do the screens show for `Cc1ccc(C)c(S(=O)(=O)NCc2ccc(C(=O)N3CCC(Cc4ccccc4)CC3)cc2)c1`?
bCat KO growth: 81.9; Fibroblast inh: 99.0; HUVEC prolif 384: 60.4; HCT116 PTEN-null: 63.5; H69AR growth 86K: 35.7*

What do the screens show for `CC(C)OCCCNc1ncnc2c1cnn2-c1ccccc1`?
bCat KO growth: 91.2; Fibroblast inh: 109.5; HUVEC prolif 384: 95.6; HCT116 PTEN-null: 87.9; H69AR growth 86K: 61.1

Results for COc1ccccc1NC(=O)CSc1nnnn1-c1ccc(C)cc1 ?
bCat KO growth: 86.0; Fibroblast inh: 100.7; HUVEC prolif 384: 88.0; HCT116 PTEN-null: 103.2; H69AR growth 86K: 83.2

What do the screens show for `O=C(NNC(=S)Nc1ccc(Cl)cc1Cl)c1ccc(N2CCOCC2)c([N+](=O)[O-])c1`?
bCat KO growth: 92.9; HCT116 PTEN-null: 94.6

What do the screens show for `O=C(Nc1ccc(-c2nc3ccccc3o2)cc1)c1ccc(N2C(=O)C3C4C=CC(C4)C3C2=O)cc1` (stereo not drawn)?
bCat KO growth: 78.9; Fibroblast inh: 74.0; HUVEC prolif 384: 31.8; HCT116 PTEN-null: 79.7; H69AR growth 86K: 15.5*

How did COc1ccc(/C=C/C(=O)c2ccc3c(c2)OCCO3)cc1[N+](=O)[O-] do in these assays?
bCat KO growth: 52.4; HCT116 PTEN-null: 46.1

What do the screens show for `CCCOc1ccc(-c2nnn(CC(=O)Nc3cccc(C(=O)OC)c3)n2)cc1`?
bCat KO growth: 76.8; Fibroblast inh: 75.7; HUVEC prolif 384: 104.7; HCT116 PTEN-null: 78.8; H69AR growth 86K: 38.5*

Results for NC(=O)C1CCN(C2=C(Cl)C(=O)c3ccccc3C2=O)CC1 ?
bCat KO growth: 5.7*; HCT116 PTEN-null: 20.1

Results for COc1cc(NC(=O)Cn2nnc(-c3ccccc3N)n2)cc(OC)c1 ?
bCat KO growth: 96.6; Fibroblast inh: 96.6; HUVEC prolif 384: 95.1; HCT116 PTEN-null: 90.9; H69AR growth 86K: 29.5*

Results for Cc1cc(N2CCN(c3cccc(C(F)(F)F)c3)CC2)n2ncnc2n1 ?
bCat KO growth: 67.3; Fibroblast inh: 95.4; HUVEC prolif 384: 89.1; HCT116 PTEN-null: 69.2; H69AR growth 86K: 74.2

How did COc1cccc(/C=N/Nc2nc3ccccc3n3cnnc23)c1 do in these assays?
bCat KO growth: 99.4; HCT116 PTEN-null: 93.0

How did CCOC(=O)C1=C(C)NC(=S)N(C(C)=O)C1c1ccc(Cl)cc1 (stereo not drawn) do in these assays?
bCat KO growth: 1.1*; Fibroblast inh: 89.5; HUVEC prolif 384: 78.4; HCT116 PTEN-null: 0.9*; H69AR growth 86K: 70.3

Results for CCOc1ccc(C(=O)NC(=S)NCc2cccnc2)cc1[N+](=O)[O-] ?
bCat KO growth: 83.9; HCT116 PTEN-null: 86.5

Results for Clc1cccc2c1Sc1ccccc1CC2N1CCNCC1 (stereo not drawn) ?
bCat KO growth: 1.0*; HCT116 PTEN-null: 0.8*

Results for O=C(NNC(=O)C(c1ccccc1)c1ccccc1)c1ccccn1 ?
bCat KO growth: 4.8*; HCT116 PTEN-null: 5.8

Results for O=C(Nc1c(C(=O)c2ccccc2)oc2ccccc12)c1cc(-c2ccccc2O)n[nH]1 ?
bCat KO growth: 1.9*; HCT116 PTEN-null: 1.8*

What do the screens show for `CCc1cc2c(=O)[nH]c(N3CCCC3)nc2s1`?
bCat KO growth: 91.5; HCT116 PTEN-null: 87.1

Results for Cc1ccc(NC(=O)CN(C)C(=O)CCC(=O)c2cccs2)cc1 ?
bCat KO growth: 95.9; HCT116 PTEN-null: 86.5

How did COc1cccc([C@@H]2Oc3ccc(OC)cc3C(=O)[C@H]2OC(=O)NCc2ccc3c(c2)OCO3)c1 do in these assays?
bCat KO growth: 77.8; HCT116 PTEN-null: 68.4

How did COc1cccc(-c2nc(N3CCCCC3C)c3ccccc3n2)c1O (stereo not drawn) do in these assays?
bCat KO growth: 80.8; Fibroblast inh: 81.1; HUVEC prolif 384: 47.4; HCT116 PTEN-null: 84.2; H69AR growth 86K: 37.9*

Results for O=C(O)C1CCCCC1C(=O)Nc1cccc2ccccc12 (stereo not drawn) ?
bCat KO growth: 90.9; Fibroblast inh: 108.0; HUVEC prolif 384: 92.0; HCT116 PTEN-null: 94.5; H69AR growth 86K: 83.1

What do the screens show for `COC(=O)Nc1ccc(S(=O)(=O)NCCO)cc1`?
bCat KO growth: 76.0; HCT116 PTEN-null: 86.6

What do the screens show for `O=C(CN1C(=O)C2C3C=CC(C4CC34)C2C1=O)OCC(=O)c1ccccc1` (stereo not drawn)?
bCat KO growth: 96.8; HCT116 PTEN-null: 96.2

What do the screens show for `COc1ccc(NC(=O)Cn2nnc(-c3ccccc3N)n2)cc1OC`?
bCat KO growth: 96.5; Fibroblast inh: 95.2; HUVEC prolif 384: 92.6; HCT116 PTEN-null: 95.5; H69AR growth 86K: 78.5

What do the screens show for `O=C(NC1CCCCCC1)C1CCN(S(=O)(=O)c2ccc(F)cc2)CC1`?
bCat KO growth: 78.0; Fibroblast inh: 91.5; HUVEC prolif 384: 105.5; HCT116 PTEN-null: 83.1; H69AR growth 86K: 31.9*

Results for COc1ccc(NC(=O)CCCn2c(=O)c3sccc3n(Cc3ccccc3)c2=O)cc1 ?
bCat KO growth: 10.8; HCT116 PTEN-null: 0.8*

What do the screens show for `O=C(NCCCn1ccnc1)/C(=C\c1cccnc1)NC(=O)c1cccc(Br)c1`?
bCat KO growth: 77.5; HCT116 PTEN-null: 90.7

What do the screens show for `COc1ccc(CN(C)CC(=O)Nc2ccc(Cl)cc2C(F)(F)F)c(OC)c1`?
bCat KO growth: 46.0; HCT116 PTEN-null: 55.7

Results for CC(=O)NS(=O)(=O)c1ccc(NC(=O)COc2ccc(C(=O)c3ccccc3)cc2)cc1 ?
bCat KO growth: 96.6; HCT116 PTEN-null: 100.0

How did Cc1cccc(NC(=O)c2ccc([N+](=O)[O-])o2)n1 do in these assays?
bCat KO growth: 3.3*; HCT116 PTEN-null: 2.5*
